Columns and labels:
H460 cells [1] = test: Apoptosis assay; format: cell-based, human
H460 cells [2] = test: Proliferation assay; format: cell-based, human
ferret = test: Ferret model of emesis; format: in vivo; conditions: increasing doses; for induction of emesis (retches and vomits): 2 h test
H460 cells [3] = test: Mitochondria respiration profiling; format: cell-based, human
Procedure, shortened: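 On the XF96, basal OCR was followed by injection of test compound doses (10X), then oligomycin (1 µg/ml), FCCP, and rotenone plus antimycin A (1 µM each). Cycles were 4 min mix, 3 min measure; control injections were medium. OCR expressed as fold of vehicle.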

H460 cells [4] = test: Total and mitochondrial ATP content; format: cell-based, human
Procedure, shortened: (§1)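 Cells (8000/well) were incubated 18 h at 37℃ (5% CO2). Test compound was added at half‐log doses, final 10 nM–10 µM, to paired plates for 1 h, with or without 100 µM iodoacetate. ATP was read by CellTiter‐Glo luminescence: mitochondrial ATP with iodoacetate, global ATP without. Mean ± SD.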

patients [5] = conditions: no reference given; cited from earlier work
H460‐LKB1 cells [6] = test: Apoptosis assay; format: cell-based, human; conditions: H460‐LKB1, even at 10 µM
198 kinases = test: DiscoverX KiNativ in situ kinase selectivity panel on live Jurkat cells; format: cell-based; conditions: 10 µM
LL/2 cells [7] = test: Proliferation assay; format: cell-based; conditions: Mus musculus, LL/2, read-out: apparent IC50 proliferation
Hep3B cells = test: Mitochondrial ATP content; format: cell-based; conditions: Homo sapiens, 1 h, read-out: IC50 mitochondrial ATP production
Procedure, shortened: as §1

CCK2R = CCK2R (Homo sapiens, UniProt P32239); test: Cerep in vitro safety screen, competition with reference ligand binding; conditions: 10 µM
Chain of CCK2R (P32239 whole entry, species assumed): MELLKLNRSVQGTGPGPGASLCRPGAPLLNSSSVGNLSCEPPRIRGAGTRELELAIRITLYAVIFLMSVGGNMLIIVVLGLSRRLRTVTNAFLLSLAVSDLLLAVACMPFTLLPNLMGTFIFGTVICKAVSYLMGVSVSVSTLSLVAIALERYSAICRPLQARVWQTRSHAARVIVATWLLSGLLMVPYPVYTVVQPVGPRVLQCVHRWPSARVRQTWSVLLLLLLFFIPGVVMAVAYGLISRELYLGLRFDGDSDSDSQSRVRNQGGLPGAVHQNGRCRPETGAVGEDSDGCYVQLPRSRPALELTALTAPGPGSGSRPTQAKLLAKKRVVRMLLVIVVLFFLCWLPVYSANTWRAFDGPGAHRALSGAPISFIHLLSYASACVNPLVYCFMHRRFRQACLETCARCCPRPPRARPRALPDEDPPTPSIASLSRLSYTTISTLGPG
Procedure, shortened: (§2)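 Cerep in vitro safety screen: test compound at 10 µM assessed for competition with reference ligand binding across a panel of 300 receptors.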

[8] = tested on: mitochondria isolated from liver of OF1; format: biochemical; conditions: 7.5 µM
Procedure, shortened: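 Polarographic measurement of oxidation and phosphorylation rates in mitochondria isolated from liver of female OF1 mice, over a range of test compound doses.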

BCRP = BCRP (Homo sapiens, UniProt Q9UNQ0); test: In vitro transporter inhibition; format: in vitro ADME
H460 WT cells = test: mTOR/AMPK pathway signaling; format: cell-based, human; conditions: WT H460, over 60 min
MRP2 = MRP2 (Homo sapiens, UniProt Q92887); test: In vitro transporter inhibition; format: in vitro ADME
H460‐LKB1 cells [9] = test: Total and mitochondrial ATP content; format: cell-based, human; conditions: H460‐LKB1, whatever the dose
Procedure, shortened: as §1

A2AR = A2AR (Homo sapiens, UniProt P29274); test: Cerep in vitro safety screen, competition with reference ligand binding; conditions: 10 µM
Chain of A2AR (P29274 whole entry): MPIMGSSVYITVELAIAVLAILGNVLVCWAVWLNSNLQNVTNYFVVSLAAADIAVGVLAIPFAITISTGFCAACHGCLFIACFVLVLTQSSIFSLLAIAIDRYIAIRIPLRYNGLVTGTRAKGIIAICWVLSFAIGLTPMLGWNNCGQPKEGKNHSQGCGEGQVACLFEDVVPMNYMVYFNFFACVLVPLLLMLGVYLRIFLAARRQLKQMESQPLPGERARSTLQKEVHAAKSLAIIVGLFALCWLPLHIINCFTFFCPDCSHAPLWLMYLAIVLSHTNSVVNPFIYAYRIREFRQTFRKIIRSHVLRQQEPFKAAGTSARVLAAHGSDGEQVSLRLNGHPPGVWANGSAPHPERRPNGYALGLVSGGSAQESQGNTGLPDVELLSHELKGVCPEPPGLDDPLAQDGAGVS
Procedure, shortened: as §2

[10] = tested on: OxPhos‐Eµ‐Myc and glycolytic‐Eµ‐Myc lymphoma cells; test: In vitro cell death assay; format: cell-based, mouse; conditions: 10 µM, 24 h, DAPI positive cells
Procedure, shortened: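 Primary Eμ‐Myc cells were maintained in DMEM with 10% FBS, 2‐mercaptoethanol (50 µM), L‐asparagine (0.37 mM) and HEPES (10 mM, pH 7.4). Cells (2 × 10^5/well) were exposed to test compound or DMSO for 24 h, stained with DAPI (0.5 µg/ml) and analysed by flow cytometry. Cell death = % DAPI‐positive in treated cells ÷ % DAPI‐positive in control. Mean of 4 independent experiments, 5 clones per group.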

OATP1B1 = OATP1B1 (Homo sapiens, UniProt Q9Y6L6); test: In vitro transporter inhibition; format: in vitro ADME
P‐gp = P‐gp (Homo sapiens, UniProt P08183); test: In vitro transporter inhibition; format: in vitro ADME; conditions: expressed in MDCKII
Chain of P‐gp (P08183 whole entry): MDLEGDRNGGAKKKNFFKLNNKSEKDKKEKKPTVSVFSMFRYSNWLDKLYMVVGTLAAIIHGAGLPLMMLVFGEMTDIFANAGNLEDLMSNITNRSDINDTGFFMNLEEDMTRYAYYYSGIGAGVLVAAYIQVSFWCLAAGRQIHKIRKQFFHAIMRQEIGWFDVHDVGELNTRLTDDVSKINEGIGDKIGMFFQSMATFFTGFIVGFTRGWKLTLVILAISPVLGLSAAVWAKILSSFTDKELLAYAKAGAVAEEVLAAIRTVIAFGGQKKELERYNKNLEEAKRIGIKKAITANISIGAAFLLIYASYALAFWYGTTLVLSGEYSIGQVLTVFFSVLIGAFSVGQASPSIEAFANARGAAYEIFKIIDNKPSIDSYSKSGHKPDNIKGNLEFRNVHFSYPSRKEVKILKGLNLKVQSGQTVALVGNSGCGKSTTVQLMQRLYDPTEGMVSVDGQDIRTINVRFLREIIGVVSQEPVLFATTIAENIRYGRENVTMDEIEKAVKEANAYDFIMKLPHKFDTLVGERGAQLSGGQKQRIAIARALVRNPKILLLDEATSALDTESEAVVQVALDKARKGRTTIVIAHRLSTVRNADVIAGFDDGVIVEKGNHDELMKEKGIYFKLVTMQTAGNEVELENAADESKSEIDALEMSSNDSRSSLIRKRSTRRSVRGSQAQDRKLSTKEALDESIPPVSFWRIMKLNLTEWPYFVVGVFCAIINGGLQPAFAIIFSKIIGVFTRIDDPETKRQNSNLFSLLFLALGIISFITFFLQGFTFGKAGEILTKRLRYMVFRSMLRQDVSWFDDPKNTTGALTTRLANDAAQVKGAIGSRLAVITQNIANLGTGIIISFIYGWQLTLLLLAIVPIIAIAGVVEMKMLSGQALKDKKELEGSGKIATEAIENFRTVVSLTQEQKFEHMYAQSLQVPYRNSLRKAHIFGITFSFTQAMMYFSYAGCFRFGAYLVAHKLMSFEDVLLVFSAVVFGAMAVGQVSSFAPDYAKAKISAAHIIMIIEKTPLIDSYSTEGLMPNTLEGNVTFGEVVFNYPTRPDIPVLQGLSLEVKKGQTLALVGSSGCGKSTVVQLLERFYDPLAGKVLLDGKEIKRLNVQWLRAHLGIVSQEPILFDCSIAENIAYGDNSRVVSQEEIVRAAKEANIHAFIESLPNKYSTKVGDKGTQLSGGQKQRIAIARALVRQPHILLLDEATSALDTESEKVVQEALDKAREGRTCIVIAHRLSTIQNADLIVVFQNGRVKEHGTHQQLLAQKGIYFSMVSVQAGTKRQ

LL/2 cells [11] = test: Apoptosis assay; format: cell-based, mouse; conditions: LL/2, even at 10 µM
[12] = Plasma pharmacokinetics after intravenous and oral administration; format: in vivo, C57BL/6J mice
Procedure, shortened: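 Plasma pharmacokinetics in C57BL/6J mice: intravenous test compound at 3 mg/kg, and escalating oral doses of 10, 30 and 75 mg/kg.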

[13] = target: Complex I purified from bovine heart (Bos taurus, UniProt P03887+P17694+P42026); test: MitoTox Complex I OxPhos Activity Assay; format: biochemical
Chain of Complex I purified from bovine heart (P17694 34-463): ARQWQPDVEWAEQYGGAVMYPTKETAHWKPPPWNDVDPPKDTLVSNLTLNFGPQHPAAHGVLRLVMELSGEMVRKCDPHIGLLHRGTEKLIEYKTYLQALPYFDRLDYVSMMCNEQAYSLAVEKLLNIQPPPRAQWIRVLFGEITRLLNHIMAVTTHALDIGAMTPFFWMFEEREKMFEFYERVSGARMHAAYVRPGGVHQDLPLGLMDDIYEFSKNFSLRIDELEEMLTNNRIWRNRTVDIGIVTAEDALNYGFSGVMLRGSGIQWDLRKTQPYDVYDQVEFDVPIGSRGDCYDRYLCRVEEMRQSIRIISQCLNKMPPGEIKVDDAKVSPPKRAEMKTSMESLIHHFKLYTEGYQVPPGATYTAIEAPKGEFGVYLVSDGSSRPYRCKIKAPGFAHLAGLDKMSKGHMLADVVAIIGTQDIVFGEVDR
Chain of Complex I purified from bovine heart (P42026 38-216): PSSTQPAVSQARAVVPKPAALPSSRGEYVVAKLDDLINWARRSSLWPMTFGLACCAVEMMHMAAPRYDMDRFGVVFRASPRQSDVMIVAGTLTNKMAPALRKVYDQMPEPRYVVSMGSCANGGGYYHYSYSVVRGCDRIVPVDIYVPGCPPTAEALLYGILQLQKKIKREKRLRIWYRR
Chain of Complex I purified from bovine heart (P03887 whole entry): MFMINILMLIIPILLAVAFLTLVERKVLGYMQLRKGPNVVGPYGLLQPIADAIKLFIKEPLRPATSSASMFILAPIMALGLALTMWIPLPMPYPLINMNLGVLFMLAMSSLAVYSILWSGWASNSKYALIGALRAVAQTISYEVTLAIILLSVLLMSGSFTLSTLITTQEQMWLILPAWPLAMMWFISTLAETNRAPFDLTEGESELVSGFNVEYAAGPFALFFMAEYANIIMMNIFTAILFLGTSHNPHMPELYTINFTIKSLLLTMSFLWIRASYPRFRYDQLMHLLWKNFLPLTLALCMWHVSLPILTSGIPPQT
Procedure, shortened: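 MitoTox Complex I kit: Complex I purified from bovine heart and immunocaptured on the plate by specific antibodies. Activity followed as the decrease in absorbance at 340 nm from NADH oxidation.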

KARPAS 422 cells [14] = test: Glucose and lactate levels; format: cell-based, human
H460‐LKB1 cells [15] = test: mTOR/AMPK pathway signaling; format: cell-based, human; conditions: H460‐LKB1, within minutes after exposure
MDA‐MB231 cells = test: Mitochondrial ATP content; format: cell-based; conditions: Homo sapiens, MDA-MB-231, 1 h, read-out: IC50 mitochondrial ATP production
Procedure, shortened: as §1

[16] = tested on: H460‐luc2 orthotopic tumors; test: Orthotopic H460 lung tumor model; format: in vivo, Balb/CJ‐Nude mice; conditions: 30 mg/kg p.o. QD from D7
Procedure, shortened: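 Male Balb/c Nude mice, 7 weeks old, were anaesthetised i.p. with Rompun (20 mg/kg) plus Imalgene (100 mg/kg). They were inoculated intrabronchially via an oral catheter with 25 µl of H460‐Luc2 cells at 20 million/ml in PBS. Mice were allocated by bioluminescence at D7 and dosed orally at 30 mg/kg daily for 15 days (3 mg/ml in PEG200/Solutol HS15/water 30%/5%/65%, 10 ml/kg) or vehicle; n = 9/group. Imaging at D7/D14/D21 used 12 min post i.p. D‐luciferin (2 mg). Tumors were measured at termination; t‐test.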

[17] = tested on: mouse acute myeloid leukemia; conditions: ref Luna Yolba, in revision; cited from earlier work
U87 cells = test: Mitochondrial ATP content; format: cell-based; conditions: Homo sapiens, U-87 MG, 1 h, read-out: IC50 mitochondrial ATP production
Procedure, shortened: as §1

OCT1 = OCT1 (Homo sapiens, UniProt O15245); test: In vitro transporter inhibition; format: in vitro ADME
OAT1 = OAT1 (Homo sapiens, UniProt Q4U2R8); test: In vitro transporter inhibition; format: in vitro ADME
OATP1B3 = OATP1B3 (Homo sapiens, UniProt Q9NPD5); test: In vitro transporter inhibition; format: in vitro ADME
Chain of OATP1B3 (Q9NPD5 whole entry): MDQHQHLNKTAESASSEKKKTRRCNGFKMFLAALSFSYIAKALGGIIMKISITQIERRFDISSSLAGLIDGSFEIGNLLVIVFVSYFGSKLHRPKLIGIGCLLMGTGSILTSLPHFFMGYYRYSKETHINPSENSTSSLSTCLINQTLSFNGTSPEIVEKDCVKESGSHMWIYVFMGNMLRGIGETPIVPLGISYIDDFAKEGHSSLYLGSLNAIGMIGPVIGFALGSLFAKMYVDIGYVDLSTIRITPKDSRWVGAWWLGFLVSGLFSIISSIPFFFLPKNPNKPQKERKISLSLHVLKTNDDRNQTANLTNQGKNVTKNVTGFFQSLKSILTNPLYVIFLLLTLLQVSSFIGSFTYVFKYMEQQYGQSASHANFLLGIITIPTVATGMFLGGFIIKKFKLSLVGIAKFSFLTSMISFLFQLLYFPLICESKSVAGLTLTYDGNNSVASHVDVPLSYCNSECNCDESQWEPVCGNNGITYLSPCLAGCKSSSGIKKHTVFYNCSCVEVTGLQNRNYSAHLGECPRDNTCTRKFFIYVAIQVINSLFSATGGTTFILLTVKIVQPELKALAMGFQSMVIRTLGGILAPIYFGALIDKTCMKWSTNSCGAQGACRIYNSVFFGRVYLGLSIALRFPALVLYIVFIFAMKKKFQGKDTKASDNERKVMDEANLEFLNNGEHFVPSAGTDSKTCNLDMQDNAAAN

[18] = tested on: glycolytic‐Eµ‐Myc lymphoma; test: B‐cell lymphoma in vivo study, glycolytic‐Eµ‐Myc; design: species or system C57BL/6 mice; conditions: 30 mg/kg p.o. QD, glycolytic‐Eµ‐Myc‐bearing mice
Procedure, shortened: (§3)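 Syngeneic female C57BL/6J Ola Hsd mice, 6 weeks old, received 1 × 10^5 viable Eμ‐Myc cells in PBS by tail vein. Oral dosing began 6 days later, when inguinal nodes became palpable: 30 mg/kg daily at 10 ml/kg in PEG200/Solutol HS15/water (30%/5%/65%), or vehicle alone; n = 10/group. Weight and node palpation every 2–3 days. Mice sacrificed at illness signs; node tumors and spleens weighed. Kaplan–Meier survival, log‐rank test.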

[19] = Tissue distribution after single oral administration; format: in vivo, C57BL/6J mice; conditions: male, C57BL/6J, mouse, 30 mg/kg
OxPhos‐Eµ‐Myc lymphoma = test: B‐cell lymphoma in vivo study, OxPhos‐Eµ‐Myc; design: species or system C57BL/6 mice; conditions: 30 mg/kg p.o. QD, OxPhos‐Eµ‐Myc‐bearing mice
Procedure, shortened: as §3

KARPAS 422 cells [20] = test: Proliferation assay; format: cell-based; conditions: Homo sapiens, KARPAS-422, read-out: IC50 proliferation
CCK1R = CCK1R (Homo sapiens, UniProt P32238); test: Cerep in vitro safety screen, competition with reference ligand binding; conditions: 10 µM
Procedure, shortened: as §2

MLK2 = MLK2 (Homo sapiens, UniProt Q02779); test: DiscoverX KiNativ in situ kinase selectivity panel on live Jurkat cells; format: cell-based; conditions: 10 µM
Chain of MLK2 (Q02779 whole entry): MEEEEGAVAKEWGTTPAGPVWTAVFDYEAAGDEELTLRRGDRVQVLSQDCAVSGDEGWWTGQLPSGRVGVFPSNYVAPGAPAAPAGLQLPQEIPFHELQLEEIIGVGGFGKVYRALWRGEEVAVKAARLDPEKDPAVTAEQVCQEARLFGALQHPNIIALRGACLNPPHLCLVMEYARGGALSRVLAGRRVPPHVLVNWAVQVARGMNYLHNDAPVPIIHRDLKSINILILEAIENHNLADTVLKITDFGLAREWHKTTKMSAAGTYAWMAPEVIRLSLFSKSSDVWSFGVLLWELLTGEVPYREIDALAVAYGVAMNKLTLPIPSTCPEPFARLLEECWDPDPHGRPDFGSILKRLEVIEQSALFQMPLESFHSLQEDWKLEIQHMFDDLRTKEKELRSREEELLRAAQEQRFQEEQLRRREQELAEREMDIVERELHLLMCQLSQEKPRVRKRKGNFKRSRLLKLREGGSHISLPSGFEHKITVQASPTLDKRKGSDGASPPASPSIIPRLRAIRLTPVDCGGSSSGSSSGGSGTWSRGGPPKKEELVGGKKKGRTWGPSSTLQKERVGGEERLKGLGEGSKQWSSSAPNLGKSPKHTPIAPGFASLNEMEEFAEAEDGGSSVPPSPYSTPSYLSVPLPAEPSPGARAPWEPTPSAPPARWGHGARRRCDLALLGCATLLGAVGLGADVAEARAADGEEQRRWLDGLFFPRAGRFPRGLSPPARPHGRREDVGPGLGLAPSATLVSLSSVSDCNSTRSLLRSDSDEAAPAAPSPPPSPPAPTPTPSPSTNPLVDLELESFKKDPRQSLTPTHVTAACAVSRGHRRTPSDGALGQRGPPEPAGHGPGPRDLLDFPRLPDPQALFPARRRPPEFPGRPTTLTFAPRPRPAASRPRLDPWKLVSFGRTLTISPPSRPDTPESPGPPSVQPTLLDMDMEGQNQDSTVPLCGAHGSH

patients [21] = conditions: 18 patients with advanced solid tumors; cited from earlier work

Structure (SMILES): Cc1cc(-c2nc(-c3ccc(OC(F)(F)F)cc3)no2)nn1Cc1ccnc(N2CCN(C3CC3)CC2)c1 [BAY87‐2243, reference compound]
- dose at which apoptosis is significantly affected (printed: inhibited) (H460 cells [1]; H460): less than or equal to 1 nM
- dose at which proliferation is significantly inhibited (H460 cells [2]; H460): less than or equal to 1 nM
- what limited dose escalation (ferret): limited by toxicity
- induction of emesis (retches and vomits) (ferret): induced retches and vomits from half of the first patient Cmax
- dose at which an effect on OCR is detected (H460 cells [3]): above 100 nM
- dose at which mitochondrial ATP production is significantly inhibited (H460 cells [4]): less than or equal to 1 nM
- emesis in patients, clinical phase 1 (patients [5]): induction of emesis in patients

Structure (SMILES): COc1ccc(C(O)COc2ccc(-c3csc(-c4ccc(OCC(O)c5ccc(OC)c(OC)c5)cc4)n3)cc2)cc1OC (stereo not shown) [EVT‐701, 1‐(3,4‐dimethoxyphenyl)‐2‐[4‐[2‐[4‐[2‐(3,4‐dimethoxyphenyl)‐2‐hydroxy‐ethoxy]phenyl]‐thiazol‐4‐yl]‐phenoxy]ethanol]
- induction of apoptosis (H460‐LKB1 cells [6]): no induction of apoptosis
- inhibition of kinase activity, any of the 198 kinases of the panel (198 kinases): ≤ 30%
- IC50 (H460 cells [1]; Homo sapiens, NCI-H460, read-out: IC50 apoptosis induction): 96 ± 28 nM
- IC50 (LL/2 cells [7]): 295 ± 52 nM
- IC50 (Hep3B cells): 81 ± 12 nM
- increase of ligand binding to CCK2R (CCK2R): more than 50%
- inhibition of NADH oxidation and phosphorylation of ADP into ATP [8]: 80%
- IC50 (BCRP): 4100 ± 2700 nM
- 4E‐BP1, Raptor and ACC phosphorylation (H460 WT cells): unaffected
- IC50 (H460 cells [2]; Homo sapiens, NCI-H460, read-out: apparent IC50 proliferation): 68 ± 27 nM
- IC50 (MRP2): > 30000 nM
- total ATP (H460‐LKB1 cells [9]): remains unchanged
- what limited dose escalation (ferret): by solubility
- induction of emesis (retches and vomits) (ferret): didn't
- decrease of ligand binding to A2AR (A2AR): more than 50%
- sensitivity to cell death induction, OxPhos‐Eµ‐Myc vs glycolytic‐Eµ‐Myc cells [10]: more sensitive
- IC50 (OATP1B1): 1100 ± 100 nM
- P‐gp transport (P‐gp): not affected
- cell death induction (LL/2 cells [11]): no significant cell death
- F (bioavailability) ([12]; AUC of 10 mg/kg oral dose vs AUC of intravenous dose, 10 mg/kg): 64%
- half-life ([12]; C57BL/6J, mouse, plasma, po, 10 mg/kg): 4.1 h
- dose‐proportionality ([12]; oral 10, 30 and 75 mg/kg): conserved from 10 to 75 mg/kg
- IC50 [13]: 300 nM
- glucose consumption and lactate release (KARPAS 422 cells [14]): increased glucose consumption and lactate release
- phosphorylation of 4E‐BP1 (Serine 65), Raptor and ACC downstream of AMPK (H460‐LKB1 cells [15]): increased phosphorylation state
- IC50 (MDA‐MB231 cells): 52 ± 18 nM
- decrease of tumor volume at D21 [16]: 60%
- rescue of inhibitory effect on respiration [17]: rescued by succinate
- IC50 (U87 cells): 74 ± 38 nM
- IC50 (OCT1): > 30000 nM
- IC50 (OAT1): > 30000 nM
- IC50 (OATP1B3): 2400 ± 200 nM
- overall survival [18]: no effect
- weight of lymphomas vs Vehicle [18]: similar
- progression‐free survival ([18]; data not shown): no effect
- Kp ([19]; brain): 0.25
- Kp ([19]; heart): 4.2
- Kp ([19]; kidney): 4.5
- Kp ([19]; liver): 5.9
- Kp ([19]; lung): 2.3
- Kp ([19]; pancreas): 4.5
- lymphomas harvested vs Vehicle (OxPhos‐Eµ‐Myc lymphoma): significantly smaller
- overall survival (OxPhos‐Eµ‐Myc lymphoma): significant increase
- progression‐free survival (OxPhos‐Eµ‐Myc lymphoma; not shown): significant increase
- IC50 (KARPAS 422 cells [20]): 188 ± 50 nM
- increase of ligand binding to CCK1R (CCK1R): more than 50%
- increase of MLK2 activity (MLK2): more than 30%

Structure (SMILES): Cc1nc(-c2nc(-c3ccc(OC(F)(F)F)cc3)no2)nn1Cc1cccc(N2CCC(S(C)(=O)=O)CC2)c1 [IACS‐010759]
- tolerability in phase 1 (patients [21]): well‐tolerated
